This note sets out measurements from ChEMBL document CHEMBL1126604, “Synthesis and antiviral activity of 5-thien-2-yl-2'-deoxyuridine analogues” (1993).

Assay type in all cases: functional
Experiment [1] concerns Cytomegalovirus. As to the kind of experiment: Minimum inhibitory concentration required to reduce cytomegalo virus (CMV (AD-169)) virus-induced cytopathicity by 50%. To be noted: Human betaherpesvirus 5.
The subject of experiment [2] is Cytomegalovirus. As to the kind of experiment: Minimum inhibitory concentration required to reduce cytomegalo virus (CMV (Davis)) virus-induced cytopathicity by 50%. The note with it: Human betaherpesvirus 5. (Cytopathic effects are the visible damage that an infection or toxin causes in cultured cells.)
The subject of experiment [3] is Human alphaherpesvirus 1. As to the kind of experiment: Minimum inhibitory concentration required to reduce herpes simplex virus-1 (HSV-1 (KOS)) virus-induced cytopathicity by 50%.
The subject of experiment [4] is Human alphaherpesvirus 2. Nature of the experiment: Minimum inhibitory concentration required to reduce herpes simplex virus-2 (HSV-2 (G)) virus-induced cytopathicity by 50%.
Experiment [5] has as its system Human alphaherpesvirus 1. As to the kind of experiment: Minimum inhibitory concentration required to reduce thymidine kinase deficient-HSV-1 (B2006) virus-induced cytopathicity by 50%.
Experiment [6] deals with Human alphaherpesvirus 1. As to the kind of experiment: Minimum inhibitory concentration required to reduce thymidine kinase deficient-HSV-1 (VMW 1837) virus-induced cytopathicity by 50%.
For experiment [7], the system named is Human alphaherpesvirus 3. As to the kind of experiment: Minimum inhibitory concentration required to reduce TK-VZV (07-1) virus-induced cytopathicity by 50%.
For experiment [8], the system named is Human alphaherpesvirus 3. As to the kind of experiment: Minimum inhibitory concentration required to reduce TK-VZV (YS/R) virus-induced cytopathicity by 50%.
Experiment [9] concerns Vesicular stomatitis virus. As to the kind of experiment: Minimum inhibitory concentration required to reduce VSV virus-induced cytopathicity by 50%.
A further experiment concerns Vaccinia virus. Nature of the experiment: Minimum inhibitory concentration required to reduce vaccinia virus (VV) virus-induced cytopathicity by 50%. The note with it: Orthopoxvirus vaccinia.
For experiment [10], the system named is Cell line. As to the kind of experiment: Minimum concentration required to cause a microscopically detectable alteration of human cells morphology. The procedure, abridged:
(§1)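 Cytotoxicity read as the minimum concentration causing a microscopically detectable alteration of normal cell morphology. Cells were human embryonic skin-muscle (E6SM) or human embryonic lung (HEL), seeded in 96-well plates.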

Experiment [11] relates to Cell line. Nature of the experiment: (§2) Minimum inhibitory concentration required to reduce virus-induced cell growth by 50%. To be noted: Homo sapiens. The procedure, abridged: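 Cytotoxicity was measured as inhibition of cell growth in E6SM or HEL cells seeded in 96-well plates.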
In experiment [12] the test system is Human alphaherpesvirus 3. Nature of the experiment: Minimum inhibitory concentration required to reduce Varicella-Zoster virus (VZV (Oka)) virus-induced cytopathicity by 50%.
Experiment [13] deals with Human alphaherpesvirus 1. As to the kind of experiment: Minimum inhibitory concentration required to reduce herpes simplex virus-1 (HSV-1 (McIntyre)) virus-induced cytopathicity by 50%.
The subject of experiment [14] is Human alphaherpesvirus 2. As to the kind of experiment: Minimum inhibitory concentration required to reduce herpes simplex virus-2 (HSV-2 (Lyons)) virus-induced cytopathicity by 50%.
Experiment [15] relates to Human alphaherpesvirus 1. Nature of the experiment: Minimum inhibitory concentration required to reduce herpes simplex virus-1 (HSV-1 (F)) virus-induced cytopathicity by 50%.
The subject of experiment [16] is Cell line. As to the kind of experiment: Minimum concentration required to cause a microscopically detectable alteration of cell morphology. To be noted: Homo sapiens. The procedure, abridged:
as §1

Experiment [17] can be described thus: as §2. The note with it: Homo sapiens.
Experiment [18] relates to Human alphaherpesvirus 2. Nature of the experiment: Minimum inhibitory concentration required to reduce herpes simplex virus-2 (HSV-2 (196)) virus-induced cytopathicity by 50%.
Experiment [19] concerns Human alphaherpesvirus 1. Nature of the experiment: Minimum inhibitory concentration required to reduce TK-HSV-1 (B2006) virus-induced cytopathicity by 50%.
For experiment [20], the system named is Mus musculus. Nature of the experiment: Survival of mice after intraperitoneal infection with HSV-1 (KOS) and oral administration of 25 mg/kg at day 20. The procedure, abridged: (§3)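 Mice were infected intraperitoneally with HSV-1 (KOS), 10 mice per group. Drug was given by oral gavage once daily for 5 days, starting on the day of infection, at 25, 100 or 250 mg/kg per day. Vehicle was a 90:10 suspension of Sirupus Simplex and propylene glycol; the placebo group got the same syrup. Surviving mice were counted over 20 days.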

For experiment [21], the system named is Mus musculus. As to the kind of experiment: Survival of mice after intraperitoneal infection with HSV-1 (KOS) and oral administration of 100 mg/kg at day 0. The procedure, abridged:
as §3

For experiment [22], the system named is Mus musculus. Nature of the experiment: Survival of mice after intraperitoneal infection with HSV-1 (KOS) and oral administration of 100 mg/kg at day 12. The procedure, abridged:
as §3

Experiment [23] relates to Mus musculus. As to the kind of experiment: Survival of mice after intraperitoneal infection with HSV-1 (KOS) and oral administration of 100 mg/kg at day 20. The procedure, abridged: as §3
Experiment [24] relates to Mus musculus. As to the kind of experiment: Survival of mice after intraperitoneal infection with HSV-1 (KOS) and oral administration of 100 mg/kg at day 3. The procedure, abridged: as §3
In experiment [25] the test system is Mus musculus. As to the kind of experiment: Survival of mice after intraperitoneal infection with HSV-1 (KOS) and oral administration of 100 mg/kg at day 6. The procedure, abridged: as §3
The test system of experiment [26] is Mus musculus. Nature of the experiment: Survival of mice after intraperitoneal infection with HSV-1 (KOS) and oral administration of 100 mg/kg at day 9. The procedure, abridged: as §3
Experiment [27] deals with Mus musculus. Nature of the experiment: Survival of mice after intraperitoneal infection with HSV-1 (KOS) and oral administration of 25 mg/kg at day 0. The procedure, abridged:
as §3

Experiment [28] relates to Mus musculus. Nature of the experiment: Survival of mice after intraperitoneal infection with HSV-1 (KOS) and oral administration of 25 mg/kg at day 12. The procedure, abridged: as §3
The test system of experiment [29] is Mus musculus. As to the kind of experiment: Survival of mice after intraperitoneal infection with HSV-1 (KOS) and oral administration of 25 mg/kg at day 3. The procedure, abridged:
as §3

Experiment [30] relates to Mus musculus. As to the kind of experiment: Survival of mice after intraperitoneal infection with HSV-1 (KOS) and oral administration of 25 mg/kg at day 6. The procedure, abridged:
as §3

Experiment [31] has as its system Mus musculus. Nature of the experiment: Survival of mice after intraperitoneal infection with HSV-1 (KOS) and oral administration of 25 mg/kg at day 9. The procedure, abridged:
as §3

The test system of experiment [32] is Mus musculus. As to the kind of experiment: Survival of mice after intraperitoneal infection with HSV-1 (KOS) and oral administration of 250 mg/kg at day 0. The procedure, abridged:
as §3

In experiment [33] the test system is Mus musculus. As to the kind of experiment: Survival of mice after intraperitoneal infection with HSV-1 (KOS) and oral administration of 250 mg/kg at day 12. The procedure, abridged: as §3
Experiment [34] deals with Mus musculus. Nature of the experiment: Survival of mice after intraperitoneal infection with HSV-1 (KOS) and oral administration of 250 mg/kg at day 20. The procedure, abridged: as §3
Experiment [35] deals with Mus musculus. Nature of the experiment: Survival of mice after intraperitoneal infection with HSV-1 (KOS) and oral administration of 250 mg/kg at day 3. The procedure, abridged:
as §3

Experiment [36] concerns Mus musculus. As to the kind of experiment: Survival of mice after intraperitoneal infection with HSV-1 (KOS) and oral administration of 250 mg/kg at day 9. The procedure, abridged:
as §3

Experiment [37] deals with Mus musculus. As to the kind of experiment: Survival of mice after intraperitoneal infection with HSV-1 (KOS) and oral administration of 250 mg/kg at day 6. The procedure, abridged:
as §3

In brackets after ≈: the same amount, converted by molar mass.

On to `O=c1[nH]c(=O)n([C@H]2C[C@H](O)[C@@H](CO)O2)cc1-c1ccc([N+](=O)[O-])s1`, for which the MIC against Cytomegalovirus [1] is over 40 µg/mL; against Cytomegalovirus [2], over 40 µg/mL; in the experiment on Human alphaherpesvirus 1 [3] it was 2 µg/mL (≈ 5.63 µM); in the experiment on Human alphaherpesvirus 2 [4], 150 µg/mL (≈ 422 µM); in the experiment on Human alphaherpesvirus 1 [5], over 200 µg/mL; against Human alphaherpesvirus 1 [6] it was 150 µg/mL (≈ 422 µM). Moreover, the MIC against Human alphaherpesvirus 3 [7] is 40 µg/mL (≈ 113 µM); in the experiment on Human alphaherpesvirus 3 [8], over 40 µg/mL; in [9] it was over 200 µg/mL; with Vaccinia virus it was 150 µg/mL (≈ 422 µM); in the experiment on Cell line [10], over 200 µg/mL; in the experiment on Cell line [11] it was over 50 µg/mL. The MIC against Human alphaherpesvirus 3 [12] stood at 7 µg/mL (≈ 19.7 µM).
Consider `C#Cc1ccc(-c2cn([C@H]3C[C@H](O)[C@@H](CO)O3)c(=O)[nH]c2=O)s1`, for which the MIC against Cytomegalovirus [1] is over 10 µg/mL; in the experiment with Cytomegalovirus [2], over 10 µg/mL; in the experiment with Human alphaherpesvirus 1 [3], 0.4 µg/mL (≈ 1.2 µM); in the experiment on Human alphaherpesvirus 1 [13], 0.2 µg/mL (≈ 0.598 µM); against Human alphaherpesvirus 2 [4], over 200 µg/mL; against Human alphaherpesvirus 2 [14], over 200 µg/mL. The MIC is over 200 µg/mL in the experiment on Human alphaherpesvirus 1 [6]; 5 µg/mL (≈ 15 µM) in the experiment on Human alphaherpesvirus 3 [7]; 17 µg/mL (≈ 50.8 µM) in the experiment with Human alphaherpesvirus 3 [8]; over 200 µg/mL in experiment [9]; over 200 µg/mL in the experiment with Vaccinia virus; 0.25 µg/mL (≈ 0.748 µM) in the experiment with Human alphaherpesvirus 3 [12]. Further, the MIC in the experiment with Human alphaherpesvirus 1 [15] was 0.2 µg/mL (≈ 0.598 µM); against Cell line [16], 400 µg/mL (≈ 1200 µM); in [17], 14 µg/mL (≈ 41.9 µM); in the experiment with Human alphaherpesvirus 2 [18] it was over 200 µg/mL; in the experiment on Human alphaherpesvirus 1 [19] it was over 200 µg/mL.
`O=c1[nH]c(=O)n([C@H]2C[C@H](O)[C@@H](CO)O2)cc1-c1ccno1`: the MIC against Human alphaherpesvirus 1 [3] was 20 µg/mL (≈ 67.7 µM); with Human alphaherpesvirus 1 [13] it was 2 µg/mL (≈ 6.77 µM); in the experiment with Human alphaherpesvirus 2 [4] it was 300 µg/mL (≈ 1020 µM); with Human alphaherpesvirus 2 [14] it was over 400 µg/mL; with Human alphaherpesvirus 1 [5], 300 µg/mL (≈ 1020 µM); with Human alphaherpesvirus 1 [6], over 400 µg/mL. Besides, the MIC in the experiment with Human alphaherpesvirus 3 [8] is 10 µg/mL (≈ 33.9 µM); in experiment [9] it was over 400 µg/mL; in the experiment with Vaccinia virus, over 400 µg/mL; with Cell line [10], 20 µg/mL (≈ 67.7 µM); against Cell line [11], over 50 µg/mL; in the experiment with Human alphaherpesvirus 3 [12] it was 0.48 µg/mL (≈ 1.63 µM). Further, the MIC in the experiment on Human alphaherpesvirus 1 [15] was found to be 20 µg/mL (≈ 67.7 µM); in the experiment with Human alphaherpesvirus 2 [18] it was 300 µg/mL (≈ 1020 µM).
`O=c1[nH]c(=O)n(C2O[C@H](CO)[C@@H](O)[C@@H]2O)cc1-c1ccc(Br)s1` (some centres undefined): the MIC against Cytomegalovirus [1] was 30 µg/mL (≈ 74 µM); with Cytomegalovirus [2], 35 µg/mL (≈ 86.4 µM); with Human alphaherpesvirus 1 [3], 0.08 µg/mL (≈ 0.197 µM); in the experiment on Human alphaherpesvirus 1 [13], 0.02 µg/mL (≈ 0.0494 µM); in the experiment on Human alphaherpesvirus 2 [4], 70 µg/mL (≈ 173 µM); against Human alphaherpesvirus 2 [14] it was 20 µg/mL (≈ 49.4 µM). The MIC against Human alphaherpesvirus 1 [5] was over 100 µg/mL; in the experiment with Human alphaherpesvirus 1 [6] it was over 100 µg/mL; in the experiment with Human alphaherpesvirus 3 [7], 40 µg/mL (≈ 98.7 µM); against Human alphaherpesvirus 3 [8], 40 µg/mL (≈ 98.7 µM); in [9], over 100 µg/mL; in the experiment with Vaccinia virus it was 20 µg/mL (≈ 49.4 µM). For the same molecule, the MIC is 0.05 µg/mL (≈ 0.123 µM) in the experiment with Human alphaherpesvirus 3 [12]; 0.07 µg/mL (≈ 0.173 µM) with Human alphaherpesvirus 1 [15]; over 40 µg/mL against Cell line [16]; over 50 µg/mL in experiment [17]; 70 µg/mL (≈ 173 µM) in the experiment on Human alphaherpesvirus 2 [18]. For the same molecule, the No. of mice came out at 2 in the experiment on Mus musculus [20]; 10 in the experiment on Mus musculus [21]; 1 with Mus musculus [22]; 1 in the experiment on Mus musculus [23]; 10 in the experiment on Mus musculus [24]; 8 in the experiment with Mus musculus [25]. Also, the No. of mice with Mus musculus [26] was 1; in the experiment with Mus musculus [27] it was 10; with Mus musculus [28], 2; in the experiment on Mus musculus [29] it was 10; in the experiment on Mus musculus [30], 10; in the experiment on Mus musculus [31], 2. Further, the No. of mice in the experiment with Mus musculus [32] is given as 10; in the experiment with Mus musculus [33] it was 5; in the experiment with Mus musculus [34] it was 5; in the experiment with Mus musculus [35], 10; in the experiment on Mus musculus [36], 5; in the experiment on Mus musculus [37] it was 8.
